Test results reported in ChEMBL document CHEMBL3259808, “Optimization of antitrypanosomatid agents: identification of nonmutagenic drug candidates with in vivo activity” (J Med Chem, 2014).
Values joined by “and” are separate entries in the source; they are usually repeats but may differ in a detail not shown here. Identical values can stand only once.

What was measured:
Trypanosoma cruzi [1] = assay: Antitrypanosomal activity against Trypanosoma cruzi Sylvio X-10 amastigotes infected in African green monkey Vero cells assessed as eradication of amastigotes after 5 days by Giemsa staining-based assay; assay type: functional, organism-based; details: Sylvio X-10, Vero, 120 h
Outline: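 VERO cells in RPMI 1640 with 10% hiFCS were allowed to adhere for 24 h at 37 °C in 5% CO₂, then infected with tissue-derived trypomastigotes at 10:1. Free parasites were washed off after 24 h, and cultures were treated at five compound doses (text gives 72 h / 5 days). Cultures were methanol-fixed and Giemsa-stained, and infected cells were counted among 300. Quadruplicates were run in three independent experiments. IC50/IC90 were obtained by sigmoidal regression.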

Salmonella typhimurium [2] = assay: Mutagenic activity in Salmonella typhimurium TA98 at 3 to 250 ug/plate by Ames test; assay type: toxicity, organism-based; details: salmonella enterica subsp. enterica serovar typhimurium
Outline: (§1)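 Ames plate-incorporation assay with S. typhimurium TA98 in Vogel-Bonner E minimal glucose agar. Toxicity toward the bacteria was checked first. DMSO solutions were run in triplicate at five consecutive third-dilutions, starting at the highest non-toxic dose. Positive controls were 4-nitro-o-phenylenediamine (20.0 μg/plate) and 2-aminofluorene (10.0 μg/plate); DMSO was the negative control. Revertants were counted manually. A compound was called mutagenic when revertants were at least twice the negative control at two or more consecutive doses.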

[3] = Selectivity index, ratio of IC50 for human RBC to IC50 for Trypanosoma cruzi Sylvio X-10 amastigotes
Outline: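 Hemolysis: washed human erythrocytes (2% w/v in PBS) incubated 24 h at 37 °C with compound at final 50, 100 and 200 μM. Ten replicates per concentration. Hemoglobin release read at 405 nm against water lysis as 100%; amphotericin B 1.5 μM was the positive control. SI = IC50 red cells / parasite IC50 (Sylvio X-10 amastigotes or Tulahuen 2 epimastigotes).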

Trypanosoma cruzi [4] = assay: Antitrypanosomal activity against Trypanosoma cruzi Tulahuen 2 epimastigotes assessed as growth inhibition after 5 days; assay type: functional, organism-based; details: Trypanosoma cruzi, Tulahuen 2, 120 h
Outline: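 Epimastigotes were grown axenically at 28 °C in BHI-tryptose with 5% FBS and seeded from a 5–7 day culture at 1 × 10⁶ cells/mL. Drug from a DMSO stock was added (final DMSO ≤0.4%; the control contained 0.4% DMSO). Duplicates were run. A600 was read at day 5, and % inhibition was calculated relative to day-0 and control readings. IC50 = concentration that halves the absorbance ratio.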

[5] = Selectivity index, ratio of IC50 for African green monkey Vero cells to IC50 for Trypanosoma cruzi Sylvio X-10 amastigotes; assay type: toxicity, cell-based; details: read-out: Ratio IC50
Outline: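 VERO cytotoxicity: cells exposed 48 h at 37 °C, 5% CO2 to serial dilutions from a maximum of 2000 μM (DMSO stocks; DMSO <0.1% control); growth inhibition read by MTT at 570 nm. Amastigote IC50: Sylvio X-10-infected VERO cells, five doses, infected cells counted among 300 (Giemsa), quadruplicate, three experiments, sigmoidal fit. SI = IC50 VERO / IC50 amastigote.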

Salmonella typhimurium [6] = assay: Mutagenic activity in Salmonella typhimurium TA98 at 3 to 250 ug/plate by Ames test in presence of mouse liver S9 fraction; assay type: toxicity, organism-based; details: salmonella enterica subsp. enterica serovar typhimurium; outline: as §1
Salmonella typhimurium [7] = assay: Mutagenic activity in Salmonella typhimurium TA98 at 5 to 400 ug/plate by Ames test; assay type: toxicity, organism-based; details: salmonella enterica subsp. enterica serovar typhimurium; outline: as §1
[8] = Selectivity index, ratio of IC50 for mouse J774.1 cells to IC50 for Trypanosoma cruzi Sylvio X-10 amastigotes; assay type: toxicity; details: read-out: Ratio IC50
Outline: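 J774.1 macrophages grown in DMEM with 10% heat-inactivated FCS and allowed to attach 48 h, then exposed 48 h at 37 °C to 12.5–400.0 μM. Triplicates. MTT 0.1 mg/mL for 3 h, read at 560 nm; IC50 by linear regression against the solvent control. SI = IC50 J774.1 / parasite IC50 (Sylvio X-10 amastigotes or Tulahuen 2 epimastigotes, the latter measured by A600 growth inhibition at day 5).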

Trypanosoma cruzi [9] = assay: Antitrypanosomal activity against Trypanosoma cruzi Sylvio X-10 amastigotes infected in African green monkey Vero cells assessed as eradication of amastigotes after 72 hrs by Giemsa staining-based assay; details: vero
[10] = Cytotoxicity against African green monkey Vero cells assessed as growth inhibition at 25 uM after 48 hrs by MTT assay relative to control; assay type: cell-based; details: chlorocebus sabaeus, read-out: GI
Outline: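 VERO cells were exposed to serial dilutions in fresh medium of compounds dissolved in DMSO, for 48 h at 37 °C in 5% CO₂. A DMSO (<0.1%) negative control was included. Growth inhibition was read by MTT at 570 nm; nifurtimox was the positive control.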

Salmonella typhimurium [11] = assay: Mutagenic activity in Salmonella typhimurium TA98 at 0.005 to 0.4 ug/plate by Ames test; assay type: toxicity, organism-based; details: salmonella enterica subsp. enterica serovar typhimurium
Outline: (§2)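 Direct plate incubation on minimal glucose agar (Vogel-Bonner E). Compound toxicity to the bacteria was checked first. DMSO solutions were tested at five consecutive 3-fold dilutions, starting from the highest non-toxic dose, in triplicate, without metabolic activation. DMSO served as negative control. Revertants were counted manually; mutagenic = revertants at least double the negative control at two or more consecutive doses.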

Salmonella typhimurium [12] = assay: Mutagenic activity in Salmonella typhimurium TA98 at 0.005 to 0.4 ug/plate by Ames test in presence of mouse liver S9 fraction; assay type: toxicity, organism-based; details: salmonella enterica subsp. enterica serovar typhimurium
Outline: (§3)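 Plate-incorporation Ames test on minimal glucose agar with 500 μL Aroclor-treated mouse liver S9 added. DMSO solutions were tested at five consecutive 3-fold dilutions from the highest non-toxic dose, in triplicate, with a DMSO negative control. Revertants were counted manually; a compound was scored mutagenic when revertants were at least twice the negative control for two or more consecutive doses.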

Salmonella typhimurium [13] = assay: Mutagenic activity in Salmonella typhimurium TA98 at 6 to 500 ug/plate by Ames test in presence of mouse liver S9 fraction; assay type: toxicity, organism-based; details: salmonella enterica subsp. enterica serovar typhimurium; outline: as §1
Trypanosoma cruzi [14] = assay: Antitrypanosomal activity against Trypanosoma cruzi Sylvio X-10 amastigotes infected in African green monkey Vero cells assessed as eradication of amastigotes after 72 hrs by Giemsa staining-based assay; details: Sylvio X-10, Vero
Salmonella typhimurium [15] = assay: Mutagenic activity in Salmonella typhimurium TA98 at 6 to 500 ug/plate by Ames test; assay type: toxicity, organism-based; details: salmonella enterica subsp. enterica serovar typhimurium; outline: as §1
Salmonella typhimurium [16] = assay: Mutagenic activity in Salmonella typhimurium TA98 at 0.02 to 2 ug/plate by Ames test in presence of mouse liver S9 fraction; assay type: toxicity, organism-based; details: salmonella enterica subsp. enterica serovar typhimurium; outline: as §3
Salmonella typhimurium [17] = assay: Mutagenic activity in Salmonella typhimurium TA98 at 0.02 to 2 ug/plate by Ames test; assay type: toxicity, organism-based; details: salmonella enterica subsp. enterica serovar typhimurium; outline: as §2

| SMILES | IC50 (Trypanosoma cruzi [1]) [nM] | Ratio IC50 [3] | IC50 (Trypanosoma cruzi [4]) [nM] | selectivity ratio [5] | further results |
| --- | --- | --- | --- | --- | --- |
| C=CCNC(=S)N/N=C/C=C/c1ccc([N+](=O)[O-])s1 | 1290 | 82 | 1200 | 60 | Activity (Salmonella typhimurium [2]): Toxic; Activity (Salmonella typhimurium [6]): Toxic |
| C=CCN1C(=O)CS\C1=N/N=C/C=C/c1cccs1 | – | – | 20000 | – | Activity (Salmonella typhimurium [7]): Toxic; Activity (Salmonella typhimurium [6]): Toxic |
| CC1CS(=O)(=O)CCN1/N=C/c1ccc([N+](=O)[O-])o1 (stereo not given) [NIFURTIMOX] | – | 150 | 8000 | 200 | selectivity ratio [8]: 200; IC50 (Trypanosoma cruzi [9]): 450 nM and 2400 nM |
| O=[N+]([O-])c1ccc(/C=N/N=c2\[nH]c(-c3ccc(Cl)cc3)cs2)s1 | – | – | 4900 | – | inhibition at 48 h, 25 µM [10]: > 50% |
| C=CCn1c(C)cs/c1=N\N=C\c1ccc([N+](=O)[O-])s1 | 10500 | – | 10000 | – | Activity (Salmonella typhimurium [11]): Non-toxic; Activity (Salmonella typhimurium [12]): Non-toxic |
| C=CCNC(=S)N/N=C/C=C/C=C/c1cccs1 | > 25000 | – | 600 | – | Activity (Salmonella typhimurium [13]): Non-toxic; IC90 (Trypanosoma cruzi [14]): > 25000 nM; Activity (Salmonella typhimurium [15]): Non-toxic |
| C=CCN1C(=O)CS\C1=N/N=C/C=C/c1ccc([N+](=O)[O-])s1 | 2800 | 28 | 1300 | 80 | Activity (Salmonella typhimurium [16]): Non-toxic; Activity (Salmonella typhimurium [17]): Toxic |
| C=CCn1c(C)csc1=N/N=C/c1ccc([N+](=O)[O-])s1 | 2550 | – | 20000 | – | Activity (Salmonella typhimurium [11]): Non-toxic; Activity (Salmonella typhimurium [12]): Non-toxic |
